Measurements from ChEMBL document CHEMBL1138854, “Synthesis and antitumor activity of guanylhydrazones from 6-(2,4-dichloro-5-nitrophenyl)imidazo[2,1-b]thiazoles and 6-pyridylimidazo[2,1-b]thiazoles(1)” (2006).
The source made the active and inactive calls. No cut-off for these calls is given here.

Legend:
[1] = Antitumor activity against colon cell lines of the NCI60 panel; format: functional; conditions: Homo sapiens; for TGI: read-out: pTGI (converted)
How it was run: (§1)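 Run by NCI in the 60-cell-line panel (details in Supporting Information). Highest concentration 10^-4 M unless noted (one case 10-2.6 M). Values expressed as -log molar concentration giving 50% growth inhibition (pGI50), total cytostasis (pTGI) or 50% cell kill (pLC50); only values >4.00 reported; mean graph midpoint is the calculated panel mean.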

[2] = Antitumor activity against ovarian cell lines of the NCI60 panel; format: functional; conditions: Homo sapiens; for TGI: read-out: pTGI (converted); how it was run: as §1
[3] = Antitumor activity against leukemia cell lines of the NCI60 panel; format: functional; conditions: Homo sapiens; for TGI: read-out: pTGI (converted); how it was run: as §1
[4] = tested on: NSCLC; assay: Antitumor activity against NSCLC cell lines of the NCI60 panel; format: functional; conditions: Homo sapiens; for TGI: read-out: pTGI (converted); how it was run: as §1
[5] = Antitumor activity against melanoma cell lines of the NCI60 panel; format: functional; conditions: Homo sapiens; for TGI: read-out: pTGI (converted); how it was run: as §1
[6] = Antitumor activity against prostate cell lines of the NCI60 panel; format: functional; conditions: Homo sapiens; for TGI: read-out: pTGI (converted); how it was run: as §1
[7] = Antitumor activity against renal cell lines of the NCI60 panel; format: functional, Homo sapiens; conditions: Homo sapiens, renal; for TGI: read-out: pTGI (converted); how it was run: as §1
[8] = Antitumor activity against CNS cell lines of the NCI60 panel; format: functional; conditions: Homo sapiens; for TGI: read-out: pTGI (converted); how it was run: as §1
[9] = Antitumor activity against breast cell lines of the NCI60 panel; format: functional; conditions: Homo sapiens; for TGI: read-out: pTGI (converted); how it was run: as §1
[10] = tested on: HL-60; assay: Induction of cell death in HL60 cells at 50 uM after 24 hrs relative to control; format: functional, Homo sapiens
How it was run: (§2)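 Compound was dissolved in DMSO and diluted into complete medium; controls received matching DMSO. Cell death was scored by propidium iodide flow cytometry and by trypan blue exclusion. One experiment is shown, repeated three times.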

[11] = tested on: HL-60; assay: Mitochondrial potential in HL60 cells assessed as decrease in mitochondrial membrane potential by DiOC6 staining at 25 uM after 24 hrs; set-up: scale not given: the % may be the effect or the level left
[12] = tested on: HL-60; assay: Reduction in G0/G1 phase of cell cycle arrest in HL60 cells; format: functional, cell-based; conditions: Homo sapiens
How it was run: (§3)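 HL60 cells (RPMI 1640, 10% FCS, 2 mM glutamine, 37 °C, 5% CO2) exposed to graded concentrations for 24 h; compound in DMSO diluted in complete medium, DMSO vehicle controls. Nuclei isolated, kept at 4 °C in dark, stained with 50 µg/mL propidium iodide just before flow cytometry; DNA profiles give G0/G1, S, G2/M fractions. Mean ± SEM of three determinations.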

[13] = tested on: HL-60; assay: Reduction in cell proliferation of HL60 cells at 25 uM after 48 hrs relative to control; format: functional, Homo sapiens; set-up: scale not given: the % may be the effect or the level left
How it was run: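 HL60 cells in complete RPMI medium incubated with compound (DMSO-diluted; vehicle controls); total cell number counted by flow cytometry relative to control. One experiment shown, repeated three times.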

[14] = tested on: HL-60; assay: Cell cycle arrest in HL60 cells by accumulation in G2/M phase at 25 uM after 24 hrs
[15] = biological target: T1, S-adenosylmethionine decarboxylase proenzyme (Homo sapiens) (UniProt P17707); assay: Inhibition of SAMDC in HL60 cells by release of radioactive CO2 from [14C-carboxyl]S-adenosylmethionine; conditions: HL-60
T1 sequence (whole entry): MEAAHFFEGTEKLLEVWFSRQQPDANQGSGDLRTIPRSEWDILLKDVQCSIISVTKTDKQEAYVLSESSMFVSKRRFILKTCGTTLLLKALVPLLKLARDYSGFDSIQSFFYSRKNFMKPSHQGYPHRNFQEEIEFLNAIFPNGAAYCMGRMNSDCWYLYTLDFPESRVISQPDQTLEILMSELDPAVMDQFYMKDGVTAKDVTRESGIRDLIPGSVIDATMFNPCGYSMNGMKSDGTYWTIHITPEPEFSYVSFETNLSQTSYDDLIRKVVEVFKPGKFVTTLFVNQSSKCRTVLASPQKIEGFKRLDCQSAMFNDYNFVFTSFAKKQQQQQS

[16] = tested on: HL-60; assay: Induction of cell death in HL60 cells at 25 uM after 48 hrs relative to control; format: functional, Homo sapiens; how it was run: as §2
[17] = tested on: HL-60; assay: Reduction in S phase of cell cycle arrest in HL60 cells; format: functional, cell-based; conditions: Homo sapiens; how it was run: as §3
[18] = tested on: HL-60; assay: Increase in p21 level in HL60 cells at 25 uM after 24 hrs; format: functional, cell-based; conditions: Homo sapiens
How it was run: (§4)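 HL60 cells held 24 h with or without 25 µM compound (DMSO vehicle); cellular proteins extracted and p21 and p27 detected by Western blotting with specific antibodies. Repeated at least twice.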

[19] = tested on: HL-60; assay: Cell cycle arrest in HL60 cells by accumulation in G2/M phase; format: functional, cell-based; conditions: Homo sapiens; how it was run: as §3
[20] = tested on: HL-60; assay: Increase in p27 level in HL60 cells at 25 uM after 24 hrs; format: functional, cell-based; conditions: Homo sapiens; how it was run: as §4
[21] = tested on: HL-60; assay: Induction of cell death in HL60 cells at 50 uM within 3 hrs relative to control; format: functional, Homo sapiens; how it was run: as §2

## CCc1cn2c(/C=N/NC(=N)N)c(-c3cc([N+](=O)[O-])c(Cl)cc3Cl)nc2s1
[1]
  GI50: 1.38 µM
  TGI: 2.95 µM
[2]
  GI50: 1.58 µM
  TGI: 3.09 µM
[3]
  GI50: 0.933 µM
  TGI: 3.24 µM
[4]
  GI50: 1.7 µM
  TGI: 3.16 µM
[5]
  GI50: 1.51 µM
  TGI: 2.82 µM
[6]
  GI50: 1.58 µM
  TGI: 3.09 µM
[7]
  GI50: 1.51 µM
[8]
  GI50: 1.45 µM
  TGI: 2.82 µM
[9]
  GI50: 1.66 µM
  TGI: 4.27 µM

## Cc1cn2c(/C=N/NC(=N)N)c(-c3cccnc3)nc2s1
[1]
  GI50: 5.62 µM
  TGI: 20.9 µM
[2]
  GI50: 15.8 µM
  TGI: 36.3 µM
[3]
  GI50: 4.79 µM
  TGI: 51.3 µM
[4]
  GI50: 13.8 µM
  TGI: 36.3 µM
[5]
  GI50: 10.2 µM
  TGI: 25.7 µM
[6]
  GI50: 6.92 µM
  TGI: 24.5 µM
[7]
  GI50: 9.55 µM
[8]
  GI50: 12 µM
  TGI: 28.2 µM
[9]
  GI50: 7.08 µM
  TGI: 22.4 µM

## Cc1cn2c(/C=N/NC(=N)N)c(-c3cc([N+](=O)[O-])c(Cl)cc3Cl)nc2s1
[1]
  GI50: 0.661 µM
  TGI: 49 µM
[2]
  GI50: 2.09 µM
  TGI: 19.5 µM
[3]
  GI50: 1.62 µM
[4]
  GI50: 2.51 µM
  TGI: 19.5 µM
[5]
  GI50: 2.29 µM
[6]
  TGI: 2.34 µM
[7]
  GI50: 2.09 µM
  TGI: 11.7 µM
[7]; read-out: Log LC50 (converted)
  LC50: 60.3 µM
[8]
  GI50: 2.14 µM
[9]
  GI50: 4.17 µM

## Cc1sc2nc(-c3ccccn3)c(/C=N/NC(=N)N)n2c1C
[1]
  GI50: 18.2 µM
  TGI: 40.7 µM
[10]
  Activity: 100%
[2]
  GI50: 18.6 µM
  TGI: 37.2 µM
[3]
  GI50: 52.5 µM
  TGI: 83.2 µM
[11]
  Activity: 50%
[12]
  Activity: Active
[13]
  Activity: > 80%
[4]
  GI50: 18.2 µM
  TGI: 37.2 µM
[5]
  GI50: 17 µM
  TGI: 33.1 µM
[6]
  GI50: 22.4 µM
  TGI: 57.5 µM
[14]
  Activity: 52%
[15]
  Activity: inactive
[16]
  Activity: 25%
[17]
  Activity: Active
[7]
  GI50: 6.61 µM
  TGI: 31.6 µM
[18]
  Activity: Active
[19]
  Activity: Dose-dependent effect
[20]
  Activity: Active
[8]
  GI50: 20.9 µM
  TGI: 41.7 µM
[9]
  GI50: 22.9 µM
  TGI: 41.7 µM
[21]
  Activity: 45%

## N=C(N)N/N=C/c1c(-c2cc([N+](=O)[O-])c(Cl)cc2Cl)nc2sc(Cl)cn12
[1]
  GI50: 5.75 µM
  TGI: 50.1 µM
[2]
  GI50: 19.5 µM
  TGI: 66.1 µM
[3]
  GI50: 3.55 µM
  TGI: 44.7 µM
[4]
  GI50: 22.9 µM
  TGI: 72.4 µM
[5]
  GI50: 11.2 µM
  TGI: 53.7 µM
[6]
  GI50: 19.1 µM
  TGI: 93.3 µM
[7]
  GI50: 29.5 µM
  TGI: 81.3 µM
[8]
  GI50: 10.7 µM
  TGI: 64.6 µM
[9]
  GI50: 10.5 µM
  TGI: 38.9 µM
